Measured values: PubChem BioAssay
Records with an inconclusive call do not appear.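 Rule for the calls, unless noted: active = inhibition over a set limit, the all-compound mean plus 3 SD, in both replicate runs; inconclusive = over that limit in just one replicate run; inactive = at or under that limit in both runs.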

Key:
[1] = S. cerevisiae growth inhibition in permissive medium (OD615), pilot counter-assay for S. cerevisiae lifespan shortening project, permissive growth control (AID 705;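 active = growth inhibition above 25% in both replicates, a cutoff set 3 SD above the mean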); conditions: OD615, 24 h, at 10 µM, stronger effect = higher value
Summary of the method: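 System: Engineered DeaD yeast | Buffer or medium: SC raffinose/galactose permissive medium | Doses: 10 µM single dose, 0.25% DMSO | Times: 24 h exposure, 30 °C | Measured by: OD615 turbidity read | Read-out: Yeast growth inhibition indicated by reduced 24 h OD615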

[2] = S. cerevisiae growth inhibition in restrictive medium, OD615, pilot screen, restrictive growth control, yeast lifespan reduction project (AID 706;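 active = growth inhibition above a set limit, 3 SD over mean compound inhibition, in both replicates, cut at about 43% in these data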;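 note: modified DeaD lifespan yeast strain shifted to restrictive glucose medium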); conditions: OD615, 48 h, at 10 µM, stronger effect = higher value
Summary of the method: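 Assay system: engineered S. cerevisiae DeaD strain; Buffer or medium: CSMM-D glucose medium; Dosing: 10 µM compound, 0.25% DMSO; Times: cell pre-growth 4 h, compound exposure 48 h, 30 °C; Detection: absorbance (optical density) measured at 615 nm.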

[3] = doxorubicin toxicity protection in MRP-1 cells – H69AR cells, CellTiter-Glo, duplicate, MRP-1 activator project, pilot screen (AID 807;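 active = viability increase at or above a cutoff of the median across tested compounds plus 3 SD, cut at about 8.5% in these data, passing the limit was not always enough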;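 note: compound pretreatment 18-22 h then 72 h combined with doxorubicin; 0% = doxorubicin alone and 100% = vehicle without doxorubicin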); conditions: H69AR viability with doxorubicin, CellTiter-Glo luminescence; at 10 µM; stronger effect = higher value
[4] = viability of HCT116 without oncogenic beta-catenin – human colon tumor cells, pilot screen (AID 823;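 active = cell viability at or below a set limit in both duplicate runs, the limit being the all-compound median minus 4 SD, cut at about 23% in these data, passing the limit was not always enough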;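 note: 0% = wells killed by 20 µM Hyamine and 100% = untreated DMSO cell wells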); conditions: HCT116 beta-catenin knockout viability, CellTiter-Glo, 60 h; at 10 µM; stronger effect = lower value
[5] = viability of PTEN-null HCT116 cells – cell-based, HCT116 clonal line, CellTiter-Glo, pilot screen (AID 824;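 active = viability at or below 27.92% in each of two runs, the all-compound median minus 4 SD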;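 note: 0% = 20 µM Hyamine control and 100% = vehicle cell control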); conditions: HCT116 PTEN-deleted viability, 60 h, at 10 µM, stronger effect = lower value
[6] = RAM pathway blockade in budding yeast – dse1pr::URA3 reporter, 5-FOA selection, pilot screen (AID 869);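 note: 0% = DMSO wells with no growth and 100% = 10 µM 1-NA-PP1 with full growth; RAM network block rescues cells from 5-FOA so hits raise OD615 growth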; conditions: S. cerevisiae dse1pr::URA3 5-FOA growth, OD615, 2 d; at 10 µM; stronger effect = higher value; strain carries analog-sensitive mutant Cbk1 kinase
[7] = RAM signaling pathway blockade in yeast – S. cerevisiae, Pdr1DBD-CYC8 efflux-inhibited sensitized strain, primary screen (AID 1298;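 active = RAM network inhibition above 8.4% in each of two replicates, 3 SD over the compound average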;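 note: 0% = DMSO untreated cells without growth and 100% = 10 µM 1-NA-PP1 full growth; higher means more yeast growth rescued from 5-FOA killing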); conditions: S. cerevisiae cbk1-as DSE1-URA3 strain, 5-FOA growth OD615, 2 d; at 50 µM; stronger effect = higher value

CCOC(=O)c1ccc(N2C(=O)CC(C3CCCO3)C2=O)cc1 (stereo unspecified)
inactive: growth inhibition [1] 4.47% | growth inhibition [2] 1.21% | viability increase [3] -2.28% | viability [4] 101% | viability [5] 94.3% | inhibition [6] 0.84% | RAM network inhibition [7] 2.15%

COCCn1c(=O)[nH]c2cc(C(=O)NCC3CCCO3)ccc2c1=O (stereo unspecified)
inactive: growth inhibition [1] -6.33% | growth inhibition [2] -1.18% | viability increase [3] -0.04% | viability [4] 100% | viability [5] 95.2% | inhibition [6] 1.23% | RAM network inhibition [7] 1.45%

CCN1CCN(C(=O)c2cc3c(=O)oc4ccc(C)cc4c3s2)CC1
inactive: growth inhibition [1] -12.6% | growth inhibition [2] -16.2% | viability increase [3] -2.18% | viability [4] 102% | viability [5] 93.7% | inhibition [6] 0.905% | RAM network inhibition [7] 1.3%

COC(=O)/C=C(\C)NC(=O)c1cccs1
inactive: growth inhibition [1] -1.38% | growth inhibition [2] 4.05% | viability increase [3] 0.51% | viability [4] 101% | viability [5] 97.5% | inhibition [6] -0.705% | RAM network inhibition [7] 0.06%

Cc1cccc(NC(=O)C2CCN(S(=O)(=O)c3cccc4cccnc34)CC2)n1
inactive: growth inhibition [1] -2.91% | growth inhibition [2] 4.94% | viability increase [3] -3.03% | viability [4] 87.2% | viability [5] 84.7% | inhibition [6] 1.35% | RAM network inhibition [7] 1.44%

CC(=O)c1sc2ccccc2c1OC(=O)c1ccco1
inactive: growth inhibition [1] -9.99% | growth inhibition [2] -11.4% | viability increase [3] -4.46% | viability [4] 83% | viability [5] 85.3% | inhibition [6] 0.39% | RAM network inhibition [7] 1.97%

COc1ccc(-n2c(Cc3cc(=O)[nH]c(=O)[nH]3)nnc2SCc2ccccc2)cc1
inactive: growth inhibition [1] 6.28% | growth inhibition [2] -3.2% | viability increase [3] -0.7% | viability [4] 108% | viability [5] 103% | inhibition [6] 0.455% | RAM network inhibition [7] 3.82%

Cc1ccc2c(c1)c1c(n2CC(O)Cn2c(C)nc3ccccc32)C(=O)CCC1 (stereo unspecified)
inactive: growth inhibition [1] -7.12% | growth inhibition [2] -1.9% | viability increase [3] -0.7% | viability [4] 59.2% | viability [5] 62.2% | inhibition [6] 2.33% | RAM network inhibition [7] 7.19%

CCc1n[nH]c2c1/C(=N\O)CC(C)(C)C2
inactive: growth inhibition [1] -4.62% | growth inhibition [2] -1.83% | viability increase [3] -2.26% | viability [4] 99.4% | viability [5] 108% | inhibition [6] 1.68% | RAM network inhibition [7] 1.03%

Cc1ccc(C)c(SCC(=O)OCC(=O)c2ccco2)c1
inactive: growth inhibition [1] -21.2% | growth inhibition [2] -14.6% | viability increase [3] -3.35% | viability [4] 88.9% | viability [5] 91.6% | inhibition [6] 0.705% | RAM network inhibition [7] 2.26%

O=C(Nc1nnc(CC(=O)N2CCCC2)s1)c1cnccn1
inactive: growth inhibition [1] -3.58% | growth inhibition [2] 4.7% | viability increase [3] -1.2% | viability [4] 104% | viability [5] 100% | inhibition [6] 1.66% | RAM network inhibition [7] -0.94%

Cc1c(NC2=C(Cl)C(=O)N(c3ccccc3)C2=O)c(=O)n(-c2ccccc2)n1C
inactive: growth inhibition [1] 8.25% | growth inhibition [2] 28.3% | viability increase [3] -6.66% | viability [4] 90.7% | viability [5] 94.4% | inhibition [6] 1.42% | RAM network inhibition [7] 3.28%

CCn1c(=NC(=O)c2ccc(N3C(=O)CCC3=O)cc2)sc2c(OC)ccc(OC)c21
inactive: growth inhibition [1] -5.79% | growth inhibition [2] -11.5% | viability increase [3] -0.73% | viability [4] 97.9% | viability [5] 92.7% | inhibition [6] 1.86% | RAM network inhibition [7] 8.5%

Clc1ccc(CSc2nnc(-c3cccnc3)n2Cc2ccco2)c(Cl)c1
inactive: growth inhibition [1] 1.24% | growth inhibition [2] 34.1% | viability increase [3] -3.29% | viability [4] 87.3% | viability [5] 88.2% | inhibition [6] 2.67% | RAM network inhibition [7] 11.6%

Cc1cc(SCC(=O)OCC(=O)N2CCN(C(=O)c3ccco3)CC2)c(C)cc1Br
inactive: growth inhibition [1] -2.27% | growth inhibition [2] 4.81% | viability increase [3] -2.19% | viability [4] 91.4% | viability [5] 98.2% | inhibition [6] 0.31% | RAM network inhibition [7] 0.4%

Cc1ccccc1C(=O)N1CCC(C(=O)Nc2cccc(F)c2)CC1
inactive: growth inhibition [1] -7.2% | growth inhibition [2] -1.04% | viability increase [3] -0.02% | viability [4] 98.1% | viability [5] 82.7% | inhibition [6] 1.3% | RAM network inhibition [7] 3.22%

CCOc1ccc(N(CC(=O)NCCSc2ccccn2)S(C)(=O)=O)cc1
inactive: growth inhibition [1] 0.64% | growth inhibition [2] 2.82% | viability increase [3] -3.63% | viability [4] 97.8% | viability [5] 95.3% | inhibition [6] 0.35% | RAM network inhibition [7] 3.38%

Cc1c(C(=O)NCc2cccnc2)sc2nc(-c3ccc(F)cc3)cn12
inactive: growth inhibition [1] -6.33% | growth inhibition [2] 22.2% | viability increase [3] 0.45% | viability [4] 77.3% | viability [5] 78% | inhibition [6] 1.01% | RAM network inhibition [7] 2.56%

COc1ccc(-c2nc(CSCC(=O)N3CCN(C(=O)c4ccco4)CC3)c(C)o2)cc1OC
inactive: growth inhibition [1] -1.3% | growth inhibition [2] 0.055% | viability increase [3] -1.9% | viability [4] 106% | viability [5] 103% | inhibition [6] -0.54% | RAM network inhibition [7] 5.11%

CSCC[C@@H](C(=O)O)N1Cc2ccccc2C1=O
inactive: growth inhibition [1] 7.93% | growth inhibition [2] 6.17% | viability increase [3] 0% | viability [4] 105% | viability [5] 103% | inhibition [6] 1.69% | RAM network inhibition [7] -0.16%

Cc1ccc(C2CC(c3ccco3)n3nc(N)nc3N2)cc1 (stereo unspecified)
inactive: growth inhibition [1] 4.36% | growth inhibition [2] 11.9% | viability increase [3] -1.44% | viability [4] 96.5% | viability [5] 99.8% | inhibition [6] -1.15% | RAM network inhibition [7] 3.41%

Cc1cc(C)c(C#N)c(Nc2ccc3c(c2)OCCO3)n1
inactive: growth inhibition [1] 0.055% | growth inhibition [2] -10.2% | viability increase [3] -1.17% | viability [4] 97.6% | viability [5] 93.9% | inhibition [6] 0.915% | RAM network inhibition [7] 0.66%

CCCC(=O)NCCCc1nc2ccccc2n1CC
inactive: growth inhibition [1] -7.75% | growth inhibition [2] 0.985% | viability increase [3] 0.81% | viability [4] 100% | viability [5] 101% | inhibition [6] -0.16% | RAM network inhibition [7] 0.58%

Cc1cc(N2CCOCC2)nc2cc(O)ccc12
inactive: growth inhibition [1] -10.3% | growth inhibition [2] -15.5% | viability increase [3] -1.02% | viability [4] 97.4% | viability [5] 87.6% | inhibition [6] 1.31% | RAM network inhibition [7] 5.97%

COc1ccc(N2C(=O)CCC(C(=O)N3CCC(C(N)=O)CC3)C2c2ccc(F)cc2)cc1 (stereo unspecified)
inactive: growth inhibition [1] -5.89% | growth inhibition [2] -16.2% | viability increase [3] -0.33% | viability [4] 99.6% | viability [5] 102% | inhibition [6] 1.6% | RAM network inhibition [7] 3.66%

CCCn1cc(S(=O)(=O)CC(=O)Nc2ccc(OC)cc2OC)c2ccccc21
inactive: growth inhibition [1] -7.84% | growth inhibition [2] 6.44% | viability increase [3] -1.59% | viability [4] 97.9% | viability [5] 96.4% | inhibition [6] 2.81% | RAM network inhibition [7] -0.12%

CC1(C)CCCC2=C1CC1C(=O)N(Cc3cccnc3)C(=O)C1C2 (stereo unspecified)
inactive: growth inhibition [1] -6.32% | growth inhibition [2] -10.3% | viability increase [3] -0.2% | viability [4] 82.2% | viability [5] 86.7% | inhibition [6] 1.11% | RAM network inhibition [7] 4.53%

Cn1c(C(=O)N2CCCC2)cc2c(=O)n(C)c3ccccc3c21
inactive: growth inhibition [1] -2.97% | growth inhibition [2] 3.21% | viability increase [3] -3.32% | viability [4] 102% | viability [5] 95.5% | inhibition [6] 2.04% | RAM network inhibition [7] -0.2%

CC(C)(CC(=O)O)Cc1nc(-c2ccc(Cl)cc2)no1
inactive: growth inhibition [1] 2.38% | growth inhibition [2] 10.4% | viability increase [3] 1.26% | viability [4] 100% | viability [5] 93.2% | inhibition [6] 0.855% | RAM network inhibition [7] -3.9%

Cc1ccc(-c2nc(CS(=O)CC(=O)N3CCN(c4ncccn4)CC3)c(C)o2)cc1 (stereo unspecified)
inactive: growth inhibition [1] -0.52% | growth inhibition [2] 10.7% | viability increase [3] -2.28% | viability [4] 76.8% | viability [5] 90.2% | inhibition [6] 2.31% | RAM network inhibition [7] 4.78%

CCOc1ccc(N(CC(=O)NC(C)(C)C)S(=O)(=O)c2c(C)noc2C)cc1
inactive: growth inhibition [1] -19.9% | growth inhibition [2] -9.45% | viability increase [3] -4.94% | viability [4] 81.5% | viability [5] 81.8% | inhibition [6] 0.36% | RAM network inhibition [7] -1%

Cc1cc(Nc2ccc(Br)cc2F)n2ncnc2n1
inactive: growth inhibition [1] -2.09% | growth inhibition [2] 11.9% | viability increase [3] -3.52% | viability [4] 90.6% | viability [5] 87.2% | inhibition [6] 0.76% | RAM network inhibition [7] -0.94%

COc1ccccc1S(=O)(=O)Cc1ccc(C(=O)NCc2ccc3c(c2)OCO3)o1
inactive: growth inhibition [1] -4.21% | growth inhibition [2] -26.9% | viability increase [3] -2.83% | viability [4] 91.9% | viability [5] 87.4% | inhibition [6] 1.9% | RAM network inhibition [7] 6.73%
